Assay results from different studies.
Lines come from different studies, so protocols differ.
Target: Mitogen-activated protein kinase kinase kinase 14 (MAP3K14, Homo sapiens, UniProt Q99558)

CC(C)(C)c1nc2c(s1)c1nc(N)ncc1c1ccc(NS(=O)(=O)c3c(F)cccc3F)c(F)c12
remaining activity (enzyme activity, inhibitor, radiometric; 1 µM): 104%

C[C@@H](c1cccc(C#N)c1)n1cc(Cl)cc(C(N)=O)c1=N
remaining binding (cell-free assay, competition with immobilised ligand; 1 µM): 93%

C[C@@H]1CCN(c2nccc(-c3cnn4ncccc34)n2)C1
remaining binding (binding, competition with immobilised ligand; 1 µM): 72%

CC(C)(O)[C@H]1CC[C@H](Nc2ccc3ncc(-c4cccc(C(F)(F)F)c4)n3n2)CC1
remaining activity (enzyme activity, inhibitor; 1 µM): 114%

CCCOc1ccc([C@H]2[C@H](C(=O)O)[C@@H](c3ccc4c(c3)OCO4)CN2CC(=O)Nc2c(CC)cccc2CC)cc1
remaining binding (cell-free assay, competition with immobilised ligand; 1 µM): 85%

CC(C)(C)c1nc(-c2cccc(NS(=O)(=O)c3c(F)cccc3F)c2F)c(-c2ccnc(N)n2)s1
remaining activity (enzyme activity, inhibitor, radiometric; 1 µM): 100%

N#CCCc1ccc2c(c1)-c1[nH]c3ccc([N+](=O)[O-])cc3c1CC(=O)N2
remaining signal (cell-free assay; 0.5 µM): 161%

Nc1ncnc2occ(-c3ccc(NC(=O)Nc4cc(C(F)(F)F)ccc4F)cc3)c12
remaining signal (cell-free assay, inhibitor; 20 µM): 93%
